Laboratory results: PubChem BioAssay AID504450 (Broad Institute, 2011)
Records with an inconclusive call do not appear. Active and inactive are the calls of the source.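 The calls were made as follows: active = signal falls, and half-maximal potency stays within ten times the top tested dose in every run; inconclusive = runs disagree, or a flat partial drop, or a poor fit; inactive = inactive every run, flat, wrong way or too weak.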

Legend:
[1] = system: HMLE_sh_eGFP viability, CellTiter-Glo luminescence, 72 h; assay: cytotoxicity in HMLE_sh_eGFP control cells, dose response, counter-screen for breast cancer stem cell project, cell-based, luminescence, powder samples, set 4 (AID 504450)
Outline: (§1)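 Material: HMLE_sh_eGFP cells / Amount: 2000 cells/well / Medium: serum-free CSC medium / Dosing: 100 nL compound added by pin transfer per well / Incubation: ~72 h compound exposure, 37 °C / Detection: CellTiter-Glo luminescence / Benchmarks: DMSO neutral, puromycin positive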

[2] = as above; conditions: HMLE_sh_eGFP viability, CellTiter-Glo luminescence, 72 h; at 30 µM (top of the series)
Outline: as §1

CC(C)c1ccc(/C=C/C(=O)NCc2ccccc2)cc1
AC50 [1]: 13.2 µM

Cn1ccnc1NC(=O)c1ccc(COc2ccccc2)o1
activity change, negative = viability loss [2]: -18.4% (inactive)

CC(C)c1ccc(/C=C/C(=O)N(C)Cc2ccccc2)cc1
AC50 [1]: 9.01 µM

CC(C)(C)c1ccc(C2CC2C(=O)N/N=C/c2ccc[nH]2)cc1 (stereo not drawn)
AC50 [1]: 2.14 µM

Cc1csc(NC(=O)c2ccc(COc3ccc(OC(F)(F)F)cc3)o2)n1
AC50 [1]: 13.2 µM

COc1cccc(/C=C/C(=O)NC2=NCCS2)c1
activity change, negative = viability loss [2]: 1.9% (inactive)

O=C(Nc1nc2cccc(Cl)c2s1)c1ccc(COc2ccccc2)o1
AC50 [1]: 9.36 µM

Cc1csc(NC(=O)c2ccc(COc3ccccc3C(F)(F)F)o2)n1
AC50 [1]: 0.057 µM

Cc1csc(NC(=O)c2ccc(COc3cccc(F)c3)o2)n1
AC50 [1]: 21.5 µM

Cc1cccc(C)c1OCC(=O)N/N=C/c1ccc[nH]1
activity change, negative = viability loss [2]: 8.5% (inactive)

O=C(/C=C/c1ccc(C(F)(F)F)cc1)NC1=NCCS1
activity change, negative = viability loss [2]: 11.7% (inactive)

Cc1csc(NC(=O)c2ccc(COc3cccc(C(F)(F)F)c3)o2)n1
AC50 [1]: 23.5 µM

O=C(Nc1nccs1)c1ccc(COc2ccccc2)o1
activity change, negative = viability loss [2]: 5.29% (inactive)

O=C(NC1=NCCS1)/C(F)=C/c1ccccc1
activity change, negative = viability loss [2]: 13.9% (inactive)

O=C(COc1c(Cl)cc(Cl)cc1Cl)N/N=C/c1ccn[nH]1
activity change, negative = viability loss [2]: 0.468% (inactive)

Cc1csc(NC(=O)c2ccc(COc3cccc(OC(F)(F)F)c3)o2)n1
AC50 [1]: 4.4 µM

Cc1csc(NC(=O)c2ccc(COc3ccc(F)cc3)o2)n1
AC50 [1]: 28.5 µM

O=C(COc1ccc2ccccc2c1Br)N/N=C/c1ccc[nH]1
AC50 [1]: 3.03 µM

Cc1csc(NC(=O)c2ccc(COc3ccccc3Cl)o2)n1
AC50 [1]: 0.163 µM

O=C(N/N=C/c1ccc[nH]1)C1COc2cc3ccccc3cc2O1 (stereo not drawn)
AC50 [1]: 18.9 µM

O=C(COc1ccc(Cl)cc1Br)N/N=C/c1ccc[nH]1
AC50 [1]: 20.9 µM

Cc1csc(NC(=O)c2ccc(COc3ccc(C(F)(F)F)cc3)o2)n1
AC50 [1]: 2.92 µM

O=C(NC1=NCCS1)C1CC1c1ccccc1 (stereo not drawn)
activity change, negative = viability loss [2]: 7.45% (inactive)

COc1ccccc1OCC(=O)N/N=C/c1ccc[nH]1
activity change, negative = viability loss [2]: 14.8% (inactive)

CC(C)(C)c1ccc(/C=C/C(=O)NC2=NCCS2)cc1
AC50 [1]: 20.6 µM

O=C(Nc1ccccn1)c1ccc(COc2ccccc2)o1
AC50 [1]: 29.7 µM

O=S(=O)(/C=C/c1ccccc1)NC1=NCCS1
activity change, negative = viability loss [2]: 19.6% (inactive)

Cc1ccc(C)c(OCC(=O)N/N=C/c2ccc[nH]2)c1
activity change, negative = viability loss [2]: -10.1% (inactive)

O=C(N/N=C/c1ccn[nH]1)c1cc2ccccc2o1
activity change, negative = viability loss [2]: 16.4% (inactive)

Cc1csc(NC(=O)c2ccc(COc3ccccc3C#N)o2)n1
AC50 [1]: 3.69 µM

Cc1csc(NC(=O)c2ccc(COc3ccccc3OC(F)(F)F)o2)n1
AC50 [1]: 0.38 µM

Cc1csc(NC(=O)c2ccc(COc3cccc(C#N)c3)o2)n1
AC50 [1]: 15.4 µM

O=C(c1ccc(COc2ccccc2)o1)N1CCOCC1
activity change, negative = viability loss [2]: 5.39% (inactive)

CC(C)c1ccc(/C=C/C(=O)Nc2ccccn2)cc1
AC50 [1]: 14.8 µM

O=C(CSc1cc(Cl)ccc1Cl)N/N=C/c1ccc[nH]1
AC50 [1]: 18 µM

O=C(N/N=C/c1ccc[nH]1)C1CC1c1ccccc1 (stereo not drawn)
activity change, negative = viability loss [2]: -2.24% (inactive)

C/C(=C\c1ccccc1)C(=O)NC1=NCCS1
activity change, negative = viability loss [2]: 12% (inactive)

COc1ccccc1OCc1ccc(C(=O)Nc2nc(C)cs2)o1
AC50 [1]: 8.54 µM

Cc1csc(NC(=O)c2ccc(COc3cccc(Cl)c3)o2)n1
AC50 [1]: 6.6 µM

Cc1csc(NC(=O)c2ccc(CO)o2)n1
activity change, negative = viability loss [2]: 13.5% (inactive)

O=C(COc1ccc(Cl)cc1Cl)N/N=C/c1ccn[nH]1
activity change, negative = viability loss [2]: 6.79% (inactive)

CC(C)c1ccc(/C=C/C(=O)Nc2ncc[nH]2)cc1
activity change, negative = viability loss [2]: -18.2% (inactive)

CC[C@@H](C(=O)O)C1CC[C@H](C)C([C@@H](C)[C@H](O)[C@H](C)C(=O)[C@H](CC)C2O[C@]3(C=C[C@@H](O)[C@]4(CC[C@@](C)(C5CC[C@](O)(CC)[C@H](C)O5)O4)O3)[C@H](C)C[C@@H]2C)O1 (stereo partly drawn)
AC50 [1]: 0.007 µM

Cc1csc(NC(=O)c2ccc(COc3ccc(Cl)cc3)o2)n1
AC50 [1]: 13 µM

O=C(COc1ccc2c(c1)OCO2)N/N=C/c1ccc[nH]1
AC50 [1]: 20.9 µM

CC(C)c1ccc(/C=C/C(=O)Nc2nncs2)cc1
AC50 [1]: 9.97 µM

COc1cccc(OCc2ccc(C(=O)Nc3nc(C)cs3)o2)c1
AC50 [1]: 1.59 µM

O=C(/C=C/c1cccc(Cl)c1)NC1=NCCS1
AC50 [1]: 21.5 µM

CC(C)c1ccc(/C=C/C(=O)Nc2nccn2C)cc1
AC50 [1]: 5.97 µM

Cc1csc(NC(=O)c2ccc(COc3ccc(C#N)cc3)o2)n1
AC50 [1]: 12.7 µM

O=C(/C=C/c1ccc(Cl)cc1)NC1=NCCS1
activity change, negative = viability loss [2]: -4.58% (inactive)

Cc1csc(NC(=O)c2ccc(COc3ccccc3F)o2)n1
AC50 [1]: 0.151 µM

CC(C)c1ccc(/C=C/C(=O)Nc2nccs2)cc1
AC50 [1]: 7.26 µM
